# Columns and labels:
# Type in all cases: functional
# Rattus norvegicus [1] = assay: The compound was tested for antihypertensive activity measured as maximal change in mean arterial blood pressure(MAP), after oral administration of 20 mg/kg of the compound.
# Outline: (§1)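 Conscious SHR with an arterial catheter exteriorized at the nape, held in Bollman restraint cages after a 60-min postsurgical recovery. Only rats with MAP >150 mmHg were used. Single oral gavage dose in distilled water (range 0.003-20 mg/kg), pressure monitored continuously for 4 h by transducer. Maximal % change from predrug MAP over 240 min, N ≥ six rats. ED30 from regression over the linear part of the dose-response, with 95% confidence limits.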
# Rattus norvegicus [2] = species: Rattus norvegicus; assay: The compound was tested for 30% reduction in mean arterial blood pressure(MAP); details: Rattus norvegicus, Arterial blood; read-out: ED30; outline: as §1
# Oryctolagus cuniculus [3] = species: Oryctolagus cuniculus; assay: The compound was tested for increase in [86Rb+] efflux in rabbit isolated mesenteric artery over basal rate at a concentration of 100 uM
# Outline: (§2)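 Vessel rings from freshly killed rabbits, held on steel wires in physiological buffer at 37 °C gassed with 95% O2/5% CO2. Rings loaded with 86Rb (4-5 μCi/mL) for 3-4 h, then moved in pairs through 4 mL buffer tubes every 10 min. Basal efflux taken over 30-40 min, followed by test compound in about five vials, then compound-free washout for 10-20 min. Efflux aliquots and overnight-digested tissue counted by liquid scintillation.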
# Oryctolagus cuniculus [4] = species: Oryctolagus cuniculus; assay: The compound was tested for increase in [86Rb+] efflux in rabbit isolated mesenteric artery over basal rate at a concentration of 30 uM.; outline: as §2
# Rattus norvegicus [5] = assay: Maximal change in rat mean arterial blood pressure after 20 mg/kg p.o.; details: route oral; outline: as §1
# Rattus norvegicus [6] = assay: The compound was tested for antihypertensive activity measured as maximal change in mean arterial blood pressure(MAP), after oral administration of 1 mg/kg of the compound.; outline: as §1
# Oryctolagus cuniculus [7] = species: Oryctolagus cuniculus; assay: The compound was tested for increase in [86Rb+] efflux in rabbit isolated mesenteric artery over basal rate at a concentration of 10 uM; outline: as §2
# Oryctolagus cuniculus [8] = species: Oryctolagus cuniculus; assay: The compound was tested for increase in [86Rb+] efflux in rabbit isolated mesenteric artery over basal rate at a concentration of 30 uM; outline: as §2
# Oryctolagus cuniculus [9] = species: Oryctolagus cuniculus; assay: The compound was tested for increase in [86Rb+] efflux in rabbit isolated mesenteric artery over basal rate at a concentration of 10 uM.; outline: as §2
# Oryctolagus cuniculus [10] = species: Oryctolagus cuniculus; assay: The compound was tested for increase in [86Rb+] efflux in rabbit isolated mesenteric artery over basal rate at a concentration of 1 uM.; outline: as §2
# Oryctolagus cuniculus [11] = species: Oryctolagus cuniculus; assay: The compound was tested for increase in [86Rb+] efflux in rabbit isolated mesenteric artery over basal rate at a concentration of 100 uM( Values in parentheses indicates 95%confidence limits); outline: as §2
# Oryctolagus cuniculus [12] = species: Oryctolagus cuniculus; assay: The compound was tested for increase in [86Rb+] efflux in rabbit isolated mesenteric artery over basal rate at a concentration of 3 uM; outline: as §2
compound,measurement,setting,value
CC1(C)Oc2cc(C#N)sc2[C@@H](N2CCCCC2=O)[C@@H]1O,Change,Rattus norvegicus [1],-66%
same,ED30,Rattus norvegicus [2],0.03 mg/kg
same,Increase,Oryctolagus cuniculus [3],0%
same,Increase,Oryctolagus cuniculus [4],11%
CC1(C)Oc2ccsc2[C@@H](N2CCCCCC2=O)[C@@H]1O,Change,Rattus norvegicus [1],-12%
same,Increase,Oryctolagus cuniculus [3],0%
CC1(C)Oc2cc([N+](=O)[O-])sc2[C@@H](N2CCCNC2=O)[C@@H]1O,Change,Rattus norvegicus [1],-7%
CC1(C)Oc2ccsc2[C@@H](N2CCCC2)[C@@H]1O,Change,Rattus norvegicus [5],-14%
same,Increase,Oryctolagus cuniculus [3],0%
CN(C)C(=O)c1cc2c(s1)[C@@H](N1CCCCC1=O)[C@H](O)C(C)(C)O2,Change,Rattus norvegicus [1],-63%
same,Change,Rattus norvegicus [6],-7%
same,Increase,Oryctolagus cuniculus [3],32%
CC1(C)Oc2ccsc2[C@@H](N2CCCCC2=O)[C@@H]1O,Increase,Oryctolagus cuniculus [7],7%
same,Change,Rattus norvegicus [5],-53%
same,Increase,Oryctolagus cuniculus [3],40%
same,Increase,Oryctolagus cuniculus [4],26%
CC1(C)C=C(N2CCCCC2)c2sc([N+](=O)[O-])cc2O1,Change,Rattus norvegicus [5],-17%
CC1(C)Oc2cc(C(=O)OCc3ccccc3)sc2[C@@H](N2CCCC2=O)[C@@H]1O,Change,Rattus norvegicus [5],-14%
CC1(C)C=C(N2CCCCC2=O)c2sc([N+](=O)[O-])cc2O1,Change,Rattus norvegicus [5],-5%
CC1(C)Oc2cc([N+](=O)[O-])sc2[C@@H](N2CCCCC2=O)[C@@H]1O (relative stereo),Change,Rattus norvegicus [1],-24%
CC1(C)Oc2cc([N+](=O)[O-])sc2[C@@H](N2CCNC2=O)[C@@H]1O,Change,Rattus norvegicus [1],-3%
CC1(C)Oc2cc(C(=O)C(F)(F)F)sc2[C@@H](N2CCCC2=O)[C@@H]1O,Change,Rattus norvegicus [5],-68%
same,Change,Rattus norvegicus [6],-55%
CC1(C)C=C(n2ccccc2=O)c2cc(C#N)ccc2O1 [BIMAKALIM],ED30,Rattus norvegicus [2],0.01 mg/kg
COC(=O)c1cc2c(s1)[C@@H](N1CCCC1=O)[C@H](O)C(C)(C)O2,Change,Rattus norvegicus [5],-31%
CC1(C)Oc2cc(C(=O)c3ccccc3)sc2[C@@H](N2CCCC2=O)[C@@H]1O,Increase,Oryctolagus cuniculus [7],0%
same,Change,Rattus norvegicus [5],-50%
same,Change,Rattus norvegicus [6],-4%
same,Increase,Oryctolagus cuniculus [3],58%
same,Increase,Oryctolagus cuniculus [4],33%
COC(=O)c1cc2c(s1)[C@@H](N1CCCCC1=O)[C@H](O)C(C)(C)O2,Change,Rattus norvegicus [5],-37%
same,Increase,Oryctolagus cuniculus [3],63%
same,Increase,Oryctolagus cuniculus [4],51%
CC1(C)Oc2cc([N+](=O)[O-])sc2[C@@H](n2ccccc2=O)[C@@H]1O,Change,Rattus norvegicus [1],-57%
same,Increase,Oryctolagus cuniculus [8],0%
same,Change,Rattus norvegicus [6],-10%
CC1(C)Oc2cc([N+](=O)[O-])sc2[C@@H](N2CCCC2=O)[C@@H]1O,ED30,Rattus norvegicus [2],0.19 mg/kg
same,Increase,Oryctolagus cuniculus [9],67%
same,Increase,Oryctolagus cuniculus [10],48%
same,Change,Rattus norvegicus [5],-60%
same,Increase,Oryctolagus cuniculus [3],114%
same,Increase,Oryctolagus cuniculus [4],110%
CC1(C)Oc2ccc(C#N)cc2[C@@H](N2CCCC2=O)[C@@H]1O [LEVCROMAKALIM],ED30,Rattus norvegicus [2],0.19 mg/kg
same,Increase,Oryctolagus cuniculus [11],104%
same,Increase,Oryctolagus cuniculus [7],46%
same,Increase,Oryctolagus cuniculus [12],41%
same,Increase,Oryctolagus cuniculus [8],73%
